Data set [1] addresses Beta-secretase 1 (Mus musculus) (UniProt P56818). The data set can be described thus: Inhibition of BACE1 in mouse N2a695 cells assessed as reduction in Abeta40 production at 10 uM incubated for 6 hrs by ELISA. Type of data set: cell-based. In general terms: In an ELISA, binding on a coated surface is turned into a signal by an enzyme label.
Data set [2] can be described thus: Cytotoxicity against mouse N2a695 cells assessed as reduction in cell viability at 10 uM incubated for 5 hrs by MTT assay. It is filed as cell-based. The essentials:
(§1)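 Viability of N2a cells by MTT assay after 5 h and 24 h incubation with compound (10 μM; one comparator at 1 μM), scored as number of viable cells.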
For orientation: Tetrazolium assays rely on reduction of a dye to a coloured formazan, in cell work by metabolically active cells.

Data set [3] can be described thus: Cytotoxicity against mouse N2a695 cells assessed as reduction in cell viability at 10 uM incubated for 24 hrs by MTT assay. It is filed as cell-based. The essentials: as §1
Data set [4] deals with Beta-secretase 1 (Mus musculus) (UniProt P56818). The data set can be described thus: Inhibition of BACE1 in mouse N2a695 cells assessed as reduction in Abeta40 production transfected with human APP-FL at 10 uM incubated for 5 hrs by ELISA. It is filed as cell-based. Summed up:
(§2)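 N2a cells transfected with human APP-FL or APP-C99 treated with compounds at 10 μM. Aβ40 and Aβ42 in supernatants measured by ELISA; controls were BACE inhibitor MK8931 0.5 μM and γ-secretase inhibitor DAPT 1 μM.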

Data set [5] shares this target. The data set can be described thus: Inhibition of BACE1 in mouse N2a695 cells transfected with human APP-FL assessed as reduction in Abeta42 production at 10 uM incubated for 5 hrs by ELISA. Type of data set: cell-based. Summed up:
as §2

For data set [6] the target is unchanged. The data set can be described thus: Inhibition of BACE1 in mouse N2a695 cells transfected with human APP-C99 assessed as reduction in Abeta42 production at 10 uM incubated for 5 hrs by ELISA. Type of data set: cell-based. Summed up: as §2
The target is the same in data set [7]. Nature of the data set: Inhibition of BACE1 in mouse N2a695 cells assessed as reduction in Abeta40 production transfected with human APP-C99 at 10 uM incubated for 5 hrs by ELISA. It is filed as cell-based. Summed up:
as §2

For data set [8] the target is unchanged. Nature of the data set: Inhibition of BACE1 in mouse N2a695 cells assessed as reduction in Abeta40 production at 5 uM pretreated with BACE IV for 1 hr and measured after 5 hrs by ELISA. It is filed as cell-based. Summed up: (§3)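 N2a695 cells preincubated 1 h with DMSO or 0.5 μM BACE IV, then given fresh medium containing 5 μM compound. Aβ40 and Aβ42 measured by human Aβ ELISA as percent of DMSO or BACE IV-pretreated DMSO control. Duplicate or triplicate wells; average of three independent experiments.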

For data set [9] the target is unchanged. Nature of the data set: Inhibition of BACE1 in mouse N2a695 cells assessed as reduction in Abeta42 production at 5 uM pretreated with BACE IV for 1 hr and measured after 5 hrs by ELISA. Type of data set: cell-based. Summed up: as §3
Data set [10] shares this target. Nature of the data set: Inhibition of BACE1 in mouse N2a695 cells assessed as reduction in Abeta40 production at 20 uM incubated for 5 hrs by ELISA. Type of data set: cell-based.
The species named for the next data set is Mus musculus. Nature of the data set: Inhibition of Abeta42 production in mouse N2a695 cells at 20 uM incubated for 5 hrs by ELISA. Type of data set: functional, cell-based. Summed up:
(§4)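 N2a695 cells treated with compound (10 μM, or 20 μM for reference compound). Aβ42 in cell supernatant measured by human Aβ ELISA.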

Data set [11] in a line: Cytotoxicity against mouse N2a695 cells assessed as reduction in cell viability at 1 uM incubated for 5 and 24 hrs by MTT assay. Type of data set: cell-based. The essentials:
as §1

The species named for data set [12] is Homo sapiens. The data set can be described thus: Inhibition of Abl (unknown origin) assessed as residual activity at 1 uM relative to control.
In data set [13] the target is Proto-oncogene tyrosine-protein kinase Src (Homo sapiens) (UniProt P12931). The data set can be described thus: Inhibition of Src (unknown origin) assessed as residual activity at 1 uM relative to control.
Proto-oncogene tyrosine-protein kinase Src (Homo sapiens), sequence (P12931 2-536 limits assumed): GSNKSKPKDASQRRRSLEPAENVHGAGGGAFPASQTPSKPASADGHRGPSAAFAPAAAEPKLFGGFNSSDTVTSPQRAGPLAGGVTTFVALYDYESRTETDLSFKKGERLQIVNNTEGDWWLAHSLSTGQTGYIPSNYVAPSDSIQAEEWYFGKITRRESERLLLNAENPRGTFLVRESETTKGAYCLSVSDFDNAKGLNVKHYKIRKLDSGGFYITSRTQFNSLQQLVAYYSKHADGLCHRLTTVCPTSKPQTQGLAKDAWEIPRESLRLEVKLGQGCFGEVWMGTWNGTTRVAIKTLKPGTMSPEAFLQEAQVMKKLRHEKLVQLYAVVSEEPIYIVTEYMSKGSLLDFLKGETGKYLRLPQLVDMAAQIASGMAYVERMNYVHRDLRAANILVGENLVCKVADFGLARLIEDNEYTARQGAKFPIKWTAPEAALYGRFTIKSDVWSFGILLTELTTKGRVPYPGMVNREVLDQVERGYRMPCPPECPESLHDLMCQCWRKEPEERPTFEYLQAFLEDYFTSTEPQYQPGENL
The target of data set [14] is Beta-secretase 1 (Mus musculus) (UniProt P56818). The data set can be described thus: Inhibition of BACE1 in mouse N2a695 cells assessed as reduction in Abeta40 production at 10 uM incubated for 5 hrs by ELISA relative to control. It is filed as cell-based.
Beta-secretase 1 (Mus musculus), sequence (P56818 whole entry): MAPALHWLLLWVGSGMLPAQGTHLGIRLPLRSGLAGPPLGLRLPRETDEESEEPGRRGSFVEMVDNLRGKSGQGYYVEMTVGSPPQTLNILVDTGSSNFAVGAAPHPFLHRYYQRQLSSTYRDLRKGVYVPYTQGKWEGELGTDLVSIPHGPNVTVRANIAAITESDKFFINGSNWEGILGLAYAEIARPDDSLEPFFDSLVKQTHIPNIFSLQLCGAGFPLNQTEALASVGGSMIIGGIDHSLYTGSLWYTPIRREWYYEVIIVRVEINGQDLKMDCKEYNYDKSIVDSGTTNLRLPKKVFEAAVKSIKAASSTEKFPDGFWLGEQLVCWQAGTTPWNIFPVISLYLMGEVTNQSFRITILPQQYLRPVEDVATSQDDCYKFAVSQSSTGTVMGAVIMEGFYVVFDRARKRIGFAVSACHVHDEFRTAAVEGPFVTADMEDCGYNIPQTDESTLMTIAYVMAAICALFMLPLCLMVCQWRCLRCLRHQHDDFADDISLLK
The target is the same in data set [15]. Nature of the data set: Inhibition of BACE1 in mouse N2a695 cells assessed as reduction in Abeta42 production at 10 uM incubated for 5 hrs by ELISA relative to control. It is filed as cell-based. Summed up: as §4
The species entered for data set [16] is Homo sapiens. Nature of the data set: Inhibition of Abl (unknown origin) assessed as residual activity at 10 uM relative to control. Summed up:
(§5)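 Abl and Src kinase activity measured by an outside service with compounds at 10 μM; activity reported relative to control.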

In data set [17] the target is Proto-oncogene tyrosine-protein kinase Src (Homo sapiens) (UniProt P12931). The data set can be described thus: Inhibition of Src (unknown origin) assessed as residual activity at 10 uM relative to control. Summed up: as §5

Active and inactive are the calls of the source. No cut-off for these calls is given here.

For orientation: inhibition means the relative decrease from the control value, in per cent. For `Cn1c(=O)c(-c2c(Cl)cccc2Cl)cc2cnc(N3CCN(Cc4ccccc4)CC3)nc21`, in data set [1], the inhibition entry is “Active”. For the same molecule, the Activity result in data set [2] is listed as “Non-Toxic”; in [3], “Toxic”.
The like results for `CN1CCN(c2ncc3cc(-c4cc(Cl)cc(Cl)c4)c(=O)n(C)c3n2)CC1` were, in that order, “Active”, “Non-Toxic” and “Non-Toxic”.
As to `Cn1c(=O)c(-c2c(Cl)cccc2Cl)cc2cnc(N3CCNCC3)nc21`, the Activity entry in data set [2] and in data set [3] was “Non-Toxic” throughout. Also, the inhibition result in [4], in [5], in data set [6], in [8], in data set [9] and in [10] was “Active” in each case. In addition, the inhibition entry in the data set filed under Mus musculus was “Active”. The inhibition entry in [7] is “inactive”.
`Cl.Cn1c(=O)c(-c2c(Cl)cccc2Cl)cc2cnc(N3CCN(C4CCNCC4)CC3)nc21`: in data set [1], the inhibition entry was “Active”. Further, the Activity entry in [2] and in data set [3] was “Non-Toxic” throughout.
In the case of `CSc1cccc(Nc2ncc3cc(-c4c(Cl)cccc4Cl)c(=O)n(C)c3n2)c1`, the Activity result is “Non-Toxic” in data set [11], 99.7% in the data set listed under Homo sapiens [12] and 99.5% in data set [13].
Take `CN1CCC(N2CCN(c3ncc4cc(-c5c(Cl)cccc5Cl)c(=O)n(C)c4n3)CC2)CC1`: the inhibition result in data set [1] is “Active”. In addition, the Activity entry is “Non-Toxic” in data set [2], “Non-Toxic” in data set [3], 20.8% in the data set listed under Homo sapiens [16] and 10.5% in [17]. The inhibition in [14] and in [15] was over 50% in each case.
As for `CN1CCC(N2CCN(c3ncc4cc(-c5c(Cl)cc(NC(=O)C(C)(C)C)cc5Cl)c(=O)n(C)c4n3)CC2)CC1`, the inhibition result in data set [1], in [4], in data set [5], in data set [6], in data set [8] and in data set [9] was “Active” in each case. Besides, the Activity entry in [2] was “Non-Toxic”; in data set [3], “Non-Toxic”; in the data set filed under Homo sapiens [16], 3.2%; in data set [17], 8.9%. The inhibition in data set [14] and in [15] was over 50% throughout. Besides, in data set [7], the inhibition entry was “inactive”.
As for `Cc1ccc(NC(=O)c2ccc(CN3CCN(C)CC3)cc2)cc1Nc1nccc(-c2cccnc2)n1`, in data set [1], the inhibition entry was “Active”.
In the case of `CN1CCC(N2CCN(c3ncc4cc(-c5c(Cl)cc(NC(=O)OC(C)(C)C)cc5Cl)c(=O)n(C)c4n3)CC2)CC1`, the inhibition result in data set [1] is “Active”. For the same molecule, the Activity result was “Non-Toxic” in data set [2], “Toxic” in [3], 8.5% in the data set listed under Homo sapiens [16] and 10.4% in data set [17]. In addition, the inhibition in data set [14] and in [15] was over 50% in each case.
As for `CN1CCN(c2ncc3cc(-c4c(Cl)cc(NC(=O)C(C)(C)C)cc4Cl)c(=O)n(C)c3n2)CC1`, the inhibition entry in data set [1] is “Active”. Moreover, the Activity result in [2] and in [3] was “Non-Toxic” throughout.
Take `Cn1c(=O)c(-c2c(Cl)cccc2Cl)cc2cnc(N3CCC(N4CCCCC4)CC3)nc21`: the inhibition entry in data set [1] is “Active”. The Activity result in data set [2] and in data set [3] was “Non-Toxic” each time.
Turning to `Cn1c(=O)c(-c2c(Cl)cc(NC(=O)OC(C)(C)C)cc2Cl)cc2cnc(N3CCN(c4ccncc4)CC3)nc21`, the inhibition entry in data set [1], in [4], in data set [5], in data set [6], in data set [8] and in data set [9] was “Active” throughout. Further, the Activity entry in data set [2] was “Non-Toxic”; in data set [3], “Non-Toxic”; in the data set filed under Homo sapiens [16], 0%; in data set [17] it was 8%. Moreover, the inhibition in [14] and in data set [15] was over 50% each time. In addition, the inhibition result in [7] is “inactive”.

For the origin of these results see ChEMBL document CHEMBL4304833, “Development of Kinase Inactive PD173955 Analogues for Reducing Production of Aβ Peptides” (ACS Med Chem Lett, 2019).
